This is an account of results in ChEMBL document CHEMBL1138736, “Imidazoquinoxaline Src-family kinase p56Lck inhibitors: SAR, QSAR, and the discovery of (S)-N-(2-chloro-6-methylphenyl)-2-(3-methyl-1-piperazinyl)imidazo- [1,5-a]pyrido[3,2-e]pyrazin-6-amine (BMS-279700) as a potent and orally active inhibitor with excellent in vivo antiinflammatory activity” (J Med Chem, 2004).

Structures are written as SMILES. “And” between values parts separate entries of the source, which are not always exact repeats. Equal values may be shown once. Some results are limits rather than exact numbers.

Assay [1] is described as follows: Inhibition of Protein kinase A.
The target in assay [2] is Protein kinase C (PKC). The experiment in a line: Inhibition of PKC kinase. Format: protein assay.
Assay [3] has as its target Tyrosine-protein kinase Yes (Homo sapiens, UniProt P07947). The experiment in a line: Inhibition of Yes kinase.
Assay [4] addresses Receptor tyrosine-protein kinase erbB-2 (Homo sapiens, UniProt P04626). The experiment in a line: Inhibition of HER2 kinase.
Assay [5] can be described thus: Binding affinity for recombinant Lck/Yes-related tyrosine kinase expressed in insect cells.
Assay [6] addresses Tyrosine-protein kinase HCK (Homo sapiens, UniProt P08631). The experiment in a line: Inhibition of Hck kinase.
Assay [7] in a line: Inhibition of Platelet-derived growth factor receptor.
The target in assay [8] is Tyrosine-protein kinase SYK (Homo sapiens, UniProt P43405). The experiment in a line: Inhibition of Syk protein tyrosine kinase.
In assay [9] the target is Tyrosine-protein kinase Lyn (Homo sapiens, UniProt P07948). Put plainly: Inhibition of Lyn kinase.
Chain of Tyrosine-protein kinase Lyn (P07948 whole entry): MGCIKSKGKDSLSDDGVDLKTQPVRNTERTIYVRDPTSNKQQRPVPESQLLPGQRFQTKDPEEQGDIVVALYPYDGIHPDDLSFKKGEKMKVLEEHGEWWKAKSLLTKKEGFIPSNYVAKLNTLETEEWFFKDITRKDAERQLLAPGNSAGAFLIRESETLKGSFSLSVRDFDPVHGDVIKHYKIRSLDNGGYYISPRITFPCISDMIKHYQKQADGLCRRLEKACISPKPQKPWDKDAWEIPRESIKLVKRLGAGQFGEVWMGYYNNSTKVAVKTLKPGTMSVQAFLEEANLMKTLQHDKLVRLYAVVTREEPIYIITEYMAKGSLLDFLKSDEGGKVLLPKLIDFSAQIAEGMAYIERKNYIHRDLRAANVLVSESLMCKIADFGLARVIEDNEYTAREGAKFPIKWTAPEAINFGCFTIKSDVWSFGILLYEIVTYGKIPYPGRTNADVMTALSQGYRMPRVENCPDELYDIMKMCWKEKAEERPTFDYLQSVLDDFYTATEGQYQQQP
Assay [10] deals with Tyrosine-protein kinase Fyn (Homo sapiens, UniProt P06241). Put plainly: Inhibition of Fyn protein kinase.
Chain of Tyrosine-protein kinase Fyn (P06241 whole entry): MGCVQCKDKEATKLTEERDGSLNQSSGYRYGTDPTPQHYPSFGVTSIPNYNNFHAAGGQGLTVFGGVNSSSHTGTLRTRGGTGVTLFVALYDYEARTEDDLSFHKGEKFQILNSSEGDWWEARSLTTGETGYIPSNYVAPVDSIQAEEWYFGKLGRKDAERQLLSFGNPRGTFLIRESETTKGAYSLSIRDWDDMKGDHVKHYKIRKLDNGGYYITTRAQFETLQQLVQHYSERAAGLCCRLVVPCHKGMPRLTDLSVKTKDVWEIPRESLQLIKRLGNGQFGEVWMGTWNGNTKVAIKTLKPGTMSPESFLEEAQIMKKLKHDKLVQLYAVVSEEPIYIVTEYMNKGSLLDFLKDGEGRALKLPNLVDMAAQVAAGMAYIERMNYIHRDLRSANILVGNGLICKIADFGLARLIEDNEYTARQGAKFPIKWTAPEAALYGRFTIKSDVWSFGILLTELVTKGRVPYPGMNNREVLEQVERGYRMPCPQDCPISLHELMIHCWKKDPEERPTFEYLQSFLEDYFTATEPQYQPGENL
For assay [11], the target named is T1, Tyrosine-protein kinase ZAP-70 (Homo sapiens, UniProt P43403).
T1 sequence (P43403 whole entry): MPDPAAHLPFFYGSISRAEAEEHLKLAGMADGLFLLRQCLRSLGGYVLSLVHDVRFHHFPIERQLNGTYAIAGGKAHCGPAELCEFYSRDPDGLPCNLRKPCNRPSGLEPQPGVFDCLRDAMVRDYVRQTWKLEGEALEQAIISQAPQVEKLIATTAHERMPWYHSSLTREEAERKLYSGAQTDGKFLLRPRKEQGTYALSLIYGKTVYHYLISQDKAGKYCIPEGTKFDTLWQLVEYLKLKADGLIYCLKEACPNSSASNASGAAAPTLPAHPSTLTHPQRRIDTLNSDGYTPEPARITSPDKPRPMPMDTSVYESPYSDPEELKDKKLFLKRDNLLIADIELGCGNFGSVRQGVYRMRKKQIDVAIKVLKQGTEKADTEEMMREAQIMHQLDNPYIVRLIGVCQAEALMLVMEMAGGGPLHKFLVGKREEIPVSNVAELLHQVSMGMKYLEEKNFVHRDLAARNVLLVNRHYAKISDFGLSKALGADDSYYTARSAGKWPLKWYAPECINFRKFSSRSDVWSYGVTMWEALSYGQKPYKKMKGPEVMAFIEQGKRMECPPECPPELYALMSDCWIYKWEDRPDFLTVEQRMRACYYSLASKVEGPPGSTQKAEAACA
The experiment in a line: Inhibition of Zeta-chain (TCR) associated protein kinase 70 kDa (ZAP-70).

Assay [12] can be described thus: Inhibition of Blk kinase.
Assay [13] in a line: Inhibition of p56 Lck tyrosine kinase. The procedure, abridged: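 His-tagged recombinant Lck made in insect cells by baculovirus and purified on nickel affinity resin. Kinase buffer is 20 mM MOPS pH 7 with 10 mM MgCl2, and the test compound is present. It is stopped after 10 min with TCA/pyrophosphate then BSA. Enolase is precipitated at 4 °C, filtered and counted by scintillation.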

The target in assay [14] is MAP kinase p38 (Homo sapiens, UniProt O15264+Q15759+Q16539+P53778). Put plainly: Inhibition of p38 MAP-kinase. Format: protein assay.
Assay [15] in a line: Inhibition of Human PBL (T cell) proliferation. Format: functional. In short, it runs like this:
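Normal human peripheral blood T cells are added with test compound and anti-CD28 (E.3) antibody to wells precoated with anti-CD3 mAb (G19-4). After 3 days [3H]-thymidine is added, and after further incubation the cells are harvested and incorporation is counted by scintillation.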

Assay [16] deals with T2, Inhibitor of nuclear factor kappa-B kinase subunit alpha (Homo sapiens, UniProt O15111).
T2 sequence (O15111 whole entry): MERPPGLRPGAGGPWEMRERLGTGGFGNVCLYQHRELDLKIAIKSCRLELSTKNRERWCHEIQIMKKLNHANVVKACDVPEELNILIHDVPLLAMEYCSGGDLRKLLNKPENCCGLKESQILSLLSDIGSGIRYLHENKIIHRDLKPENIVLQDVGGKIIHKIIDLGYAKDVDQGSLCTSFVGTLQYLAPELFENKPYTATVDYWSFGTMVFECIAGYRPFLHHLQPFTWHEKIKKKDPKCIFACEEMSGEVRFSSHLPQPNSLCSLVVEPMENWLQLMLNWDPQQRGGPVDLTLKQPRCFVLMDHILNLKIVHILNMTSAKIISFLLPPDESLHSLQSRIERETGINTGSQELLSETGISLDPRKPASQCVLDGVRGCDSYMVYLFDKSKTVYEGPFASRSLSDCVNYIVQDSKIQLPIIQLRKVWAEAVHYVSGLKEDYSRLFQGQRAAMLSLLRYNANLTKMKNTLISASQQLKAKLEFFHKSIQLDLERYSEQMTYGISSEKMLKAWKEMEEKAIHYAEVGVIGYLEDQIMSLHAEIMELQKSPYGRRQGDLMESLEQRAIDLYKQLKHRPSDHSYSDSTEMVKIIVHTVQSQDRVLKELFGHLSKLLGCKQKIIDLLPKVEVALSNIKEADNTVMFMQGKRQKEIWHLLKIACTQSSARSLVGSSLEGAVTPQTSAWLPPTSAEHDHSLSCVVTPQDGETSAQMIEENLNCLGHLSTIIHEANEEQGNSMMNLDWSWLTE
The experiment in a line: Inhibition of I kappa-B kinase alpha.

Assay [17] deals with T3, Inhibitor of nuclear factor kappa-B kinase subunit beta (Homo sapiens, UniProt O14920).
T3 sequence (O14920 whole entry): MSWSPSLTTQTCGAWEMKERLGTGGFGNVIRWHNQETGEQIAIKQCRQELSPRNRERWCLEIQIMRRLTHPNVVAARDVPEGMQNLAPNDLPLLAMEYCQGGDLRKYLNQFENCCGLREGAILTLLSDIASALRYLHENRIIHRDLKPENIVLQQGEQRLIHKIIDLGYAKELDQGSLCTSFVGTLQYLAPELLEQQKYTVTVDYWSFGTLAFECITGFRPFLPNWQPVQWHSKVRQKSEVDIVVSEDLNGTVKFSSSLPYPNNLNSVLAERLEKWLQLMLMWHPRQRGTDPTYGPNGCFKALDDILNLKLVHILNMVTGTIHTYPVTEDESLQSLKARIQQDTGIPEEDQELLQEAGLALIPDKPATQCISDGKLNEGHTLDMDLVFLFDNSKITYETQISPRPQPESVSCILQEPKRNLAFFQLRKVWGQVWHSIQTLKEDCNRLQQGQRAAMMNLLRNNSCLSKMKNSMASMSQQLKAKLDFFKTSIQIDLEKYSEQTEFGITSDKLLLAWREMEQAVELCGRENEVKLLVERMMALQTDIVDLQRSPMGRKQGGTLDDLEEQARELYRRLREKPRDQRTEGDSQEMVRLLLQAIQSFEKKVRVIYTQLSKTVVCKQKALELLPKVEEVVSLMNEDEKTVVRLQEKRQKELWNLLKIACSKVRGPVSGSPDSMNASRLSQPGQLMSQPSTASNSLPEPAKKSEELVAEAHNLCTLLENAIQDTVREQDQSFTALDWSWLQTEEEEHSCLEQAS
The experiment in a line: Inhibition of I-kappa-B-kinase beta.

Assay [18] addresses Tyrosine-protein kinase Fgr (Homo sapiens, UniProt P09769). Put plainly: Inhibition of Fgr protein kinase.

Chain of Tyrosine-protein kinase Yes (P07947 whole entry): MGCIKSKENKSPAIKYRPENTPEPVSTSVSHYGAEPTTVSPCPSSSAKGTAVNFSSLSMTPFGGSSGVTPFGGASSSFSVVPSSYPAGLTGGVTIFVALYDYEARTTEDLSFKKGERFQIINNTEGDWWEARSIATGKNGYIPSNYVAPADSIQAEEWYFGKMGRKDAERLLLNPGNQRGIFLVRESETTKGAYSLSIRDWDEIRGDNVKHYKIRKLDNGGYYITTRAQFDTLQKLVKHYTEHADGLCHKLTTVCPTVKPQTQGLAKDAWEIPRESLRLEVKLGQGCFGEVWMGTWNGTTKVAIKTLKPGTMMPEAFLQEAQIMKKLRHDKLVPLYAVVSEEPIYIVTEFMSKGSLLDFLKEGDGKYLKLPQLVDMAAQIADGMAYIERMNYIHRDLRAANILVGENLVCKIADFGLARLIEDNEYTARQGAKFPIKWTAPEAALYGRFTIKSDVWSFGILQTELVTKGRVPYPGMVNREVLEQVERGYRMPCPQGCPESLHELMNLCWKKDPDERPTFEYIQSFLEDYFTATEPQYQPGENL
Chain of Tyrosine-protein kinase HCK (P08631 whole entry): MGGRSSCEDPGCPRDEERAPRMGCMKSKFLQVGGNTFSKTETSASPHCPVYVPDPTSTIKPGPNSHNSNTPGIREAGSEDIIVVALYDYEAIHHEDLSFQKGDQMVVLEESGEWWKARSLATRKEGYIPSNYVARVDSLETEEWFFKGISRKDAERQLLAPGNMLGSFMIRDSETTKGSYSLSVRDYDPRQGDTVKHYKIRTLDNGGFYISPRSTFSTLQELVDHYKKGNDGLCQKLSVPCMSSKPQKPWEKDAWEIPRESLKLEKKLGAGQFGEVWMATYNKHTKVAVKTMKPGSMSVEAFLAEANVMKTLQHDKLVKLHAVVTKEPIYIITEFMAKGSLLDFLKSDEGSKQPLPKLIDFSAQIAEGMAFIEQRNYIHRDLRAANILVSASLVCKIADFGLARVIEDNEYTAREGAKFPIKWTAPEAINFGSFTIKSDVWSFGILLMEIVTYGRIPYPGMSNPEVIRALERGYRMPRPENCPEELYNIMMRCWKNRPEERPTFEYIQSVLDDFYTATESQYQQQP
Chain of Receptor tyrosine-protein kinase erbB-2 (P04626 whole entry): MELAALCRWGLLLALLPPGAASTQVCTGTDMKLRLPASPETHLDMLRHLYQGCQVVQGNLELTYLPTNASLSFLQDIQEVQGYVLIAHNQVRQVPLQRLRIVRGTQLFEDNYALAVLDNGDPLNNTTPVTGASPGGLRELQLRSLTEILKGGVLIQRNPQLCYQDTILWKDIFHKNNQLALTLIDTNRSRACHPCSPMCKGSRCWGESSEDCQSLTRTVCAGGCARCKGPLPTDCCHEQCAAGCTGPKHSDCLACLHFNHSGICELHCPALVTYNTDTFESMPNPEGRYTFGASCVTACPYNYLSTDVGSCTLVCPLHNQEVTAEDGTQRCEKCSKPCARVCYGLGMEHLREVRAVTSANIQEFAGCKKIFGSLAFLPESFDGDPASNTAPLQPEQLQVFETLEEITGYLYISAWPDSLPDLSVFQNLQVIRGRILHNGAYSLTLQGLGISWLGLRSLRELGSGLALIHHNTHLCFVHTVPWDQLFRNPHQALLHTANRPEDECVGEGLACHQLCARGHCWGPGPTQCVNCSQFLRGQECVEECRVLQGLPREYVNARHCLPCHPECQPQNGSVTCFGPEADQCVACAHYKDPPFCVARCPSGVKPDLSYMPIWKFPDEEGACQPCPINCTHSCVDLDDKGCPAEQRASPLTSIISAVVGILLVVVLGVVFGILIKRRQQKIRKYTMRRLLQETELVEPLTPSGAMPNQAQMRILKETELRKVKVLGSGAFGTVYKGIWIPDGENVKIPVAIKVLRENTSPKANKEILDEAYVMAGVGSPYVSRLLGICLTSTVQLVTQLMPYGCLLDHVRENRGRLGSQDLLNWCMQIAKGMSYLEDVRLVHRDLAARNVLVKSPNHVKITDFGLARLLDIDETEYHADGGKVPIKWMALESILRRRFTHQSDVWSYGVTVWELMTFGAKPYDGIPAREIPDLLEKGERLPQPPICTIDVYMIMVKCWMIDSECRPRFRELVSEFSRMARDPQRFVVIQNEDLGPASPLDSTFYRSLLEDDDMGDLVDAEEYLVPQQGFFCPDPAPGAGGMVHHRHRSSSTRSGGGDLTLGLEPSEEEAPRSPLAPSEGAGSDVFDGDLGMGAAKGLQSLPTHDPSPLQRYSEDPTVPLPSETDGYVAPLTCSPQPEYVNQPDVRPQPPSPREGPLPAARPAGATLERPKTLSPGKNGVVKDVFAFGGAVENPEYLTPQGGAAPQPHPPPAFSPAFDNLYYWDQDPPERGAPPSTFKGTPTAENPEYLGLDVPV
Chain of Tyrosine-protein kinase Fgr (P09769 whole entry): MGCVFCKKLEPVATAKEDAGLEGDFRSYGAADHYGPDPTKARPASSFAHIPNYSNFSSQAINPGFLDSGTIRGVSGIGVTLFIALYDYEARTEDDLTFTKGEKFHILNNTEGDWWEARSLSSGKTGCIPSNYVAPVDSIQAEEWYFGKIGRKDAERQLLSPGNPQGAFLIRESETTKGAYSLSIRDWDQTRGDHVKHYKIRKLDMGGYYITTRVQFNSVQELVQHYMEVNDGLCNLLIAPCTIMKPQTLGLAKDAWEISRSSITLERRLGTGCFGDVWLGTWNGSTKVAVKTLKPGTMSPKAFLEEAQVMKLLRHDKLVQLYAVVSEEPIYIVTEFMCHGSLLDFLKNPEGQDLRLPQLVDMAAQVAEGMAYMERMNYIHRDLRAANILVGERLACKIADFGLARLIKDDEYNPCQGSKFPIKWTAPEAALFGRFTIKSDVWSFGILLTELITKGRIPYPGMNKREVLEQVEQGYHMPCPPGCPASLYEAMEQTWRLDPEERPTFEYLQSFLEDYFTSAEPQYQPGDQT

For `Cc1cccc(Cl)c1Nc1nc2ccc(N3CCN[C@@H](C)C3)nc2n2cncc12`, the IC50 was more than 10000 nM in assay [1]; more than 10000 nM in [2]; 4.7 nM in assay [3]; more than 1000 nM in assay [4]; 23 nM in assay [6]; more than 1000 nM in assay [7]. Moreover, the half-inhibitory concentration (IC50) in [8] was more than 10000 nM; in assay [9], 0.5 nM; in assay [10] it was 5 nM; in [11], more than 1000 nM; in assay [12], 27 nM; in [13], 4 nM. Besides, the IC50 in [14] was 380 nM; in [15] it was 273 nM and > 100 nM; in assay [16], more than 10000 nM; in assay [17], more than 10000 nM; in assay [18], 2.8 nM. Moreover, the dissociation constant Kd in [5] turned out to be 0.17 nM. In [5], the inhibition constant Ki was found to be 0.55 nM.
